{"source": "the RNAGym collection of RNA variant scans (doi:10.1126/science.aae0568)", "parents": {"B1": {"name": "tRNA (parent)", "chain": "GUUCCGUUGGCGUAAUGGUAACGCGUCUCCCUCCUAAGGAGAAGACUGCGGGUUCGAGUCCCGUACGGAACG"}}, "note": "Variants at the floor of the assay were thinned out."}
{"variants_of": "B1", "experiment": "yeast fitness relative to wild type (ratio to wild type); higher = fitter; tRNA-Arg(CCU), competitive growth, 37 C, YPD", "method_in_brief": "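The tRNA-Arg(CCU) gene variants were made by chemical synthesis with a 3% per-site mutation rate at 69 sites and inserted at the native genomic locus of Saccharomyces cerevisiae. After pooling, the strains were competed in YPD at 37°C for 24 hours in six parallel replicates. Gene amplicons from the start population and each end population were read by 100-nucleotide paired-end sequencing, and Darwinian fitness relative to wild type was taken from genotype frequency changes. Genotypes needed ≥ 100 starting reads, and estimates < 0.5 were set to 0.5.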"}
{"variant": "C30A G58C G63A", "yeast fitness": "≤ 0.5"}
{"variant": "C30A G63A", "yeast fitness": 0.83}
{"variant": "C30A G63U U64A", "yeast fitness": "≤ 0.5"}
{"variant": "C30A G67A", "yeast fitness": 0.822}
{"variant": "C30A G68A", "yeast fitness": 0.862}
{"variant": "C30A G68A A69C", "yeast fitness": 0.629}
{"variant": "C30A G68C", "yeast fitness": 0.823}
{"variant": "C30A U32A A57C", "yeast fitness": "≤ 0.5"}
{"variant": "C30A U32A G38A C55A A65C", "yeast fitness": "≤ 0.5"}
{"variant": "C30A U32A U35G G67A", "yeast fitness": "≤ 0.5"}
{"variant": "C30A U32C", "yeast fitness": 0.892}
{"variant": "C30A U32G", "yeast fitness": 0.624}
{"variant": "C30A U35A", "yeast fitness": 0.569}
{"variant": "C30A U35A A42G A43C", "yeast fitness": "≤ 0.5"}
{"variant": "C30A U47C C61A A65C", "yeast fitness": "≤ 0.5"}
{"variant": "C30A U47C C66U A70U", "yeast fitness": "≤ 0.5"}
{"variant": "C30A U53A", "yeast fitness": 0.618}
{"variant": "C30A U53A C66U", "yeast fitness": "≤ 0.5"}
{"variant": "C30A U54A A69C", "yeast fitness": 0.539}
{"variant": "C30A U54C", "yeast fitness": 0.811}
{"variant": "C30A U59C", "yeast fitness": 0.863}
{"variant": "C30A U59G A69G", "yeast fitness": 0.599}
{"variant": "C30A U64C", "yeast fitness": 0.885}
{"variant": "C30G A36C C49A C55A G63C A69C", "yeast fitness": 0.608}
{"variant": "C30G A36G A57U A65U", "yeast fitness": 0.555}
{"variant": "C30G A36G U53A G68A", "yeast fitness": "≤ 0.5"}
{"variant": "C30G A36U C49G U53C G58C G67A A70U", "yeast fitness": "≤ 0.5"}
{"variant": "C30G A37C", "yeast fitness": 0.673}
{"variant": "C30G A37C A42G A57U", "yeast fitness": 1.01}
{"variant": "C30G A37C G38A A40U A45G", "yeast fitness": "≤ 0.5"}
{"variant": "C30G A37C G68A", "yeast fitness": "≤ 0.5"}
{"variant": "C30G A37G", "yeast fitness": 0.513}
{"variant": "C30G A37G A40C C55A G58C A65U A70U", "yeast fitness": 0.542}
{"variant": "C30G A37G A43U", "yeast fitness": 0.593}
{"variant": "C30G A37G C55G", "yeast fitness": 0.537}
{"variant": "C30G A37G C61U", "yeast fitness": "≤ 0.5"}
{"variant": "C30G A37U", "yeast fitness": 0.615}
{"variant": "C30G A37U G38A A57C A65C", "yeast fitness": "≤ 0.5"}
{"variant": "C30G A37U U47C C60A", "yeast fitness": 0.68}
{"variant": "C30G A40C", "yeast fitness": 0.595}
{"variant": "C30G A40C C55A G58C A65U A70U", "yeast fitness": 0.769}
{"variant": "C30G A40C C55G", "yeast fitness": 0.624}
{"variant": "C30G A40G", "yeast fitness": 0.605}
{"variant": "C30G A40G A45G G52C A57C C60U A70C", "yeast fitness": "≤ 0.5"}
{"variant": "C30G A40G G52C A57C C60U A70C", "yeast fitness": "≤ 0.5"}
{"variant": "C30G A42C G56A", "yeast fitness": "≤ 0.5"}
{"variant": "C30G A42G U64G", "yeast fitness": "≤ 0.5"}
{"variant": "C30G A42U C61A", "yeast fitness": 0.639}
{"variant": "C30G A42U G58C", "yeast fitness": "≤ 0.5"}
{"variant": "C30G A43C C60G", "yeast fitness": "≤ 0.5"}
{"variant": "C30G A43G", "yeast fitness": 0.589}
{"variant": "C30G A43G C49G", "yeast fitness": 0.544}
{"variant": "C30G A43U G48C C55A G63A", "yeast fitness": "≤ 0.5"}
{"variant": "C30G A45C", "yeast fitness": 0.669}
{"variant": "C30G A45C C61A G67C", "yeast fitness": "≤ 0.5"}
{"variant": "C30G A45G U47C", "yeast fitness": "≤ 0.5"}
{"variant": "C30G A45U C60G C62U C66G", "yeast fitness": "≤ 0.5"}
{"variant": "C30G A65C", "yeast fitness": 0.68}
{"variant": "C30G A65U", "yeast fitness": 0.589}
{"variant": "C30G A69U", "yeast fitness": 0.669}
{"variant": "C30G A70C", "yeast fitness": 0.719}
{"variant": "C30G A70G", "yeast fitness": 0.722}
{"variant": "C30G C31A", "yeast fitness": 0.62}
{"variant": "C30G C31A U47G G58C", "yeast fitness": "≤ 0.5"}
{"variant": "C30G C31G", "yeast fitness": 0.687}
{"variant": "C30G C31G A43G A57G", "yeast fitness": "≤ 0.5"}
{"variant": "C30G C31G A65U C66G", "yeast fitness": "≤ 0.5"}
{"variant": "C30G C31G C33G A37C", "yeast fitness": "≤ 0.5"}
{"variant": "C30G C31G C33G A37C G67C", "yeast fitness": "≤ 0.5"}
{"variant": "C30G C31G U32A C33U", "yeast fitness": 0.554}
{"variant": "C30G C31G U32A C33U A65U", "yeast fitness": "≤ 0.5"}
{"variant": "C30G C31U A57G U59A", "yeast fitness": "≤ 0.5"}
{"variant": "C30G C31U C46U", "yeast fitness": 0.609}
{"variant": "C30G C31U U32C", "yeast fitness": "≤ 0.5"}
{"variant": "C30G C31U U59A", "yeast fitness": 0.563}
{"variant": "C30G C33A", "yeast fitness": 0.563}
{"variant": "C30G C33A G56C A65G", "yeast fitness": "≤ 0.5"}
{"variant": "C30G C33G", "yeast fitness": "≤ 0.5"}
{"variant": "C30G C33G C49G C61G", "yeast fitness": 0.538}
{"variant": "C30G C33G C60G A70G", "yeast fitness": 0.544}
{"variant": "C30G C33G C60G A70U", "yeast fitness": "≤ 0.5"}
{"variant": "C30G C33U C66U", "yeast fitness": "≤ 0.5"}
{"variant": "C30G C33U G56C", "yeast fitness": "≤ 0.5"}
{"variant": "C30G C33U G58A", "yeast fitness": "≤ 0.5"}
